Measurements published in ChEMBL document CHEMBL5724801, “EUbOPEN Chemogenomics Library - Multiplex” (2024).
Where “and” joins values, the source holds several entries; their conditions need not be identical. Equal entries are not always repeated.

System: HEK-293T
Assay: Multiplex assay against HEK293T
Type: toxicity, cell-based
Settings: human
Procedure, shortened: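 Live cells were stained at seeding with Hoechst33342, BioTracker Green Microtubule Cytoskeleton Dye, MitoTracker Red and Annexin V Alexa Fluor 680, then imaged on a CQ1 microscope at 37°C and 5% CO2 after compound addition. CellPathfinder machine-learning gating split cells into Hoechst high-intensity objects or normal cells. Normal cells were split into healthy, pyknosed or fragmented nuclei, and pyknosed cells into mitotic or apoptotic. Tubulin, mitochondrial-mass and membrane-permeability phenotypes are per cents of healthy-nucleus cells.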

[1] = 12 h, 1 µM, compound concentration 1 uM
[2] = 12 h, 10 µM, compound concentration 10 uM
[3] = 24 h, 1 µM, compound concentration 1 uM
[4] = 24 h, 10 µM, compound concentration 10 uM
[5] = 48 h, 1 µM, compound concentration 1 uM
[6] = 48 h, 10 µM, compound concentration 10 uM

N#Cc1ccnc(Nc2cc(C3CCN(C4COC4)CC3)cc(N3CCC(F)(F)C3)n2)c1
Population Apoptotic (%) [1]: 18.37% and 8.2%
Population Fragmented Nuclei (%) [1]: 1.49% and 2.08%
Population Healthy Nuclei (%) [1]: 25.74% and 13.19%
Population Hoechst High Intensity Objects (%) [1]: 0.98% and 0%
Population Membrane Permeable-Phenotype (%) [1]: 0%
Population Mitotic Cells (%) [1]: 81.63% and 91.8%
Population Normal (%) [1]: 99.02% and 100%
Population Pyknosed Nuclei (%) [1]: 72.77% and 84.72%
Population Tubulin-Different-Phenotype (%) [1]: 32.69% and 42.11%
Total Cell Count [1]: 204 and 144
Population Apoptotic (%) [2]: 23.38% and 27.5%
Population Fragmented Nuclei (%) [2]: 5.2% and 14.04%
Population Healthy Nuclei (%) [2]: 20.07% and 15.79%
Population Hoechst High Intensity Objects (%) [2]: 0.37% and 0.87%
Population Mitotic Cells (%) [2]: 76.62% and 72.5%
Population Normal (%) [2]: 99.63% and 99.13%
Population Pyknosed Nuclei (%) [2]: 74.72% and 70.18%
Total Cell Count [2]: 270 and 230
Population Apoptotic (%) [3]: 44.81% and 25.93%
Population Fragmented Nuclei (%) [3]: 1.81% and 1.57%
Population Hoechst High Intensity Objects (%) [3]: 0.72% and 0.78%
Population Membrane Permeable-Phenotype (%) [3]: 2.56% and 0%
Population Mitochondria Different-Phenotype (%) [3]: 41.88% and 35.29%
Population Mitotic Cells (%) [3]: 55.19% and 74.07%
Population Normal (%) [3]: 99.28% and 99.22%
Population Pyknosed Nuclei (%) [3]: 55.8% and 85.04%
Population Tubulin-Different-Phenotype (%) [3]: 49.57% and 23.53%
Total Cell Count [3]: 278 and 128
Population Apoptotic (%) [4]: 63.77% and 56.46%
Population Fragmented Nuclei (%) [4]: 4.87% and 13.57%
Population Healthy Nuclei (%) [4]: 17.6% and 19.91%
Population Hoechst High Intensity Objects (%) [4]: 0.74% and 0%
Population Membrane Permeable-Phenotype (%) [4]: 0% and 9.09%
Population Mitotic Cells (%) [4]: 36.23% and 43.54%
Population Normal (%) [4]: 99.26% and 100%
Population Pyknosed Nuclei (%) [4]: 77.53% and 66.52%
Total Cell Count [4]: 269 and 221
Population Fragmented Nuclei (%) [5]: 4.08% and 0.7%
Population Healthy Nuclei (%) [5]: 73.7% and 38.46%
Population Hoechst High Intensity Objects (%) [5]: 0.23% and 0.69%
Population Membrane Permeable-Phenotype (%) [5]: 4.31% and 3.64%
Population Mitochondria Different-Phenotype (%) [5]: 60.62% and 56.36%
Population Mitotic Cells (%) [5]: 69.39% and 90.8%
Population Normal (%) [5]: 99.77% and 99.31%
Population Pyknosed Nuclei (%) [5]: 22.22% and 60.84%
Population Apoptotic (%) [6]: 88.68% and 82.35%
Population Fragmented Nuclei (%) [6]: 5.62% and 11.71%
Population Healthy Nuclei (%) [6]: 14.98% and 13.66%
Population Hoechst High Intensity Objects (%) [6]: 0.37% and 0.49%
Population Membrane Permeable-Phenotype (%) [6]: 5% and 3.57%
Population Mitotic Cells (%) [6]: 11.32% and 17.65%
Population Normal (%) [6]: 99.63% and 99.51%
Population Pyknosed Nuclei (%) [6]: 79.4% and 74.63%
Total Cell Count [6]: 268 and 206

Cc1cc(Nc2ncc(Cl)c(Nc3ccccc3S(=O)(=O)C(C)C)n2)c(OC(C)C)cc1C1CCNCC1 [CERITINIB]
Population Apoptotic (%) [1]: 15.93% and 15.13%
Population Fragmented Nuclei (%) [1]: 1.92% and 4.62%
Population Hoechst High Intensity Objects (%) [1]: 1.88% and 0.76%
Population Membrane Permeable-Phenotype (%) [1]: 1.35% and 0%
Population Mitochondria Different-Phenotype (%) [1]: 32.43% and 80%
Population Mitotic Cells (%) [1]: 84.07% and 84.87%
Population Normal (%) [1]: 98.12% and 99.24%
Population Pyknosed Nuclei (%) [1]: 69.73% and 91.54%
Population Tubulin-Different-Phenotype (%) [1]: 50% and 80%
Total Cell Count [1]: 266 and 131
Population Apoptotic (%) [2]: 30.99% and 76.42%
Population Fragmented Nuclei (%) [2]: 1.54% and 6.06%
Population Healthy Nuclei (%) [2]: 2.15% and 0.76%
Population Hoechst High Intensity Objects (%) [2]: 1.22% and 0%
Population Membrane Permeable-Phenotype (%) [2]: 0%
Population Mitotic Cells (%) [2]: 69.01% and 23.58%
Population Normal (%) [2]: 98.78% and 100%
Population Pyknosed Nuclei (%) [2]: 96.31% and 93.18%
Total Cell Count [2]: 329 and 132
Population Apoptotic (%) [3]: 45.74% and 45.87%
Population Fragmented Nuclei (%) [3]: 2.55% and 3.68%
Population Hoechst High Intensity Objects (%) [3]: 0% and 0.73%
Population Membrane Permeable-Phenotype (%) [3]: 0%
Population Mitochondria Different-Phenotype (%) [3]: 64.49% and 77.27%
Population Mitotic Cells (%) [3]: 54.26% and 54.13%
Population Normal (%) [3]: 100% and 99.27%
Population Pyknosed Nuclei (%) [3]: 47.08% and 80.15%
Population Tubulin-Different-Phenotype (%) [3]: 71.01% and 54.55%
Total Cell Count [3]: 274 and 137
Population Apoptotic (%) [4]: 64.24% and 88.24%
Population Fragmented Nuclei (%) [4]: 1.89% and 7.03%
Population Healthy Nuclei (%) [4]: 2.84% and 0%
Population Hoechst High Intensity Objects (%) [4]: 0%
Population Membrane Permeable-Phenotype (%) [4]: 0%
Population Mitochondria Different-Phenotype (%) [4]: 88.89%
Population Normal (%) [4]: 100%
Population Pyknosed Nuclei (%) [4]: 95.27% and 92.97%
Population Tubulin-Different-Phenotype (%) [4]: 100%
Total Cell Count [4]: 317 and 128
Population Apoptotic (%) [5]: 27.27% and 48.81%
Population Fragmented Nuclei (%) [5]: 2.27% and 3.2%
Population Healthy Nuclei (%) [5]: 75% and 29.6%
Population Hoechst High Intensity Objects (%) [5]: 0.21% and 1.57%
Population Membrane Permeable-Phenotype (%) [5]: 1.38% and 2.7%
Population Mitochondria Different-Phenotype (%) [5]: 68.6% and 81.08%
Population Mitotic Cells (%) [5]: 72.73% and 51.19%
Population Normal (%) [5]: 99.79% and 98.43%
Population Pyknosed Nuclei (%) [5]: 22.73% and 67.2%
Population Apoptotic (%) [6]: 62.54% and 87.16%
Population Fragmented Nuclei (%) [6]: 1.6% and 9.02%
Population Healthy Nuclei (%) [6]: 7.99% and 9.02%
Population Hoechst High Intensity Objects (%) [6]: 0%
Population Membrane Permeable-Phenotype (%) [6]: 0% and 8.33%
Population Mitochondria Different-Phenotype (%) [6]: 92% and 91.67%
Population Mitotic Cells (%) [6]: 37.46% and 12.84%
Population Normal (%) [6]: 100%
Population Pyknosed Nuclei (%) [6]: 90.42% and 81.95%
Population Tubulin-Different-Phenotype (%) [6]: 52% and 91.67%
Total Cell Count [6]: 313 and 133
